# Experimental data published in article PMC6955414 (British Journal of Clinical Pharmacology, 2019).
# Like-named read-outs stand apart in the source and are kept apart here.
# Key:
# [1] = cited from earlier work
# [2] = assay type: in vivo, human; conditions: for AUC0–inf, geometric mean / Cmax, geometric mean / AUC_% Extrap / CL/F / Cmax / T1/2 / Tmax / Vz/F / median Tmax: single 200 μg s.c.; for AUC_% Extrap / CL/F / Cmax / T1/2 / Tmax / Vz/F: mean ± SD
# In short: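 Open-label phase I study in renally impaired and matched normal-function adults (CLcr ≥90 mL/min), with or without T2DM. A single abdominal s.c. injection was given at 08:00, followed by a standard breakfast. […] Parameters came from noncompartmental analysis; log-transformed AUC0–inf ratios to the normal group were given with 90% CI.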
# Safety evaluation = assay type: in vivo, human
# In short: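 Single abdominal s.c. 200 μg dose given fasting on day 1. Monitoring covered adverse events, vital signs, physical examination, fasting venous glucose, blood and urine routine, blood biochemistry and 12-lead ECG. Assessments were at 24, 144, 312 and 720 h post-dose. The safety set comprised all dosed subjects with post-dose safety data.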
# [3] = Mild impairment (n=8), single 200 μg s.c.
# [4] = Moderate impairment (n=8), single 200 μg s.c.
# [5] = Normal renal function (n=10), single 200 μg s.c.
# [6] = all groups (26 subjects), single 200 μg s.c.
substance,measurement,setting,value
exenatide,in vivo half-life,[1],2 to 3 h
Polyethylene glycol loxenatide [PEX168],"AUC0–inf, geometric mean",[2]; Mild impairment (n=8),16 500 h^*ng/mL
same,"Cmax, geometric mean",[2]; Mild impairment (n=8),48.5 ng/mL
same,AUC_% Extrap,"[2]; Mild renal impairment, n=8",3.49 ± 1.32%
same,CL/F,"[2]; Mild renal impairment, n=8",0.0136 ± 0.00657 L/h
same,Cmax,"[2]; Mild renal impairment, n=8",54.1 ± 29.7 ng/mL
same,T1/2,"[2]; Mild renal impairment, n=8",117 ± 16.5 h
same,Tmax,"[2]; Mild renal impairment, n=8",123 ± 15.4 h
same,Vz/F,"[2]; Mild renal impairment, n=8",2.28 ± 1.09 L
same,"AUC0–inf, geometric mean",[2]; Moderate impairment (n = 7),29 200 h^*ng/mL
same,"Cmax, geometric mean",[2]; Moderate impairment (n = 7),73.1 ng/mL
same,AUC_% Extrap,"[2]; Moderate renal impairment, n=7",6.92 ± 1.75%
same,CL/F,"[2]; Moderate renal impairment, n=7",0.00711 ± 0.0022 L/h
same,Cmax,"[2]; Moderate renal impairment, n=7",78.1 ± 35.9 ng/mL
same,T1/2,"[2]; Moderate renal impairment, n=7",163 ± 14.7 h
same,Tmax,"[2]; Moderate renal impairment, n=7",144 ± 33.9 h
same,Vz/F,"[2]; Moderate renal impairment, n=7",1.69 ± 0.61 L
same,"AUC0–inf, geometric mean",[2]; Normal (n = 8),14 600 h^*ng/mL
same,"Cmax, geometric mean",[2]; Normal (n = 8),56.6 ng/mL
same,CL/F,"[2]; Normal renal function, n=8",0.0140 ± 0.00298 L/h
same,Tmax,"[2]; Normal renal function, n=8",114 ± 45.8 h
same,Vz/F,"[2]; Normal renal function, n=8",2.44 ± 0.56 L
same,median Tmax,[2]; mild impairment group,120 h
same,"Cmax, geometric mean ratio normal vs mild","[2]; mild impairment relative to normal renal function, 90%CI 61.5–119",85.6%
same,"AUC0–inf, geometric mean ratio normal vs mild","[2]; mild impairment relative to normal renal function, 90%CI 82.1–156",113%
same,AUC0–inf increase compared to the normal group,[2]; mild renal impairment,13.1%
same,Cmax reduction compared to the normal group,[2]; mild renal impairment,14.3%
same,median Tmax,[2]; moderate impairment group,144 h
same,"Cmax, geometric mean ratio normal vs moderate","[2]; moderate impairment relative to normal renal function, 90%CI 91.7–182",129%
same,"AUC0–inf, geometric mean ratio normal vs moderate","[2]; moderate impairment relative to normal renal function, 90%CI 144–280",201%
same,AUC0–inf increase compared to the normal group,[2]; moderate renal impairment,100.7%
same,Cmax increase compared to the normal group,[2]; moderate renal impairment,29.1%
same,median Tmax,[2]; normal group,96 h
same,"Treatment-emergent AE: Abdominal discomforts, %",Safety evaluation; [3],0%
same,"Treatment-emergent AE: Acute kidney injury, %",Safety evaluation; [3],0%
same,"Treatment-emergent AE: Anaemia, %",Safety evaluation; [3],0%
same,"Treatment-emergent AE: Bloating, %",Safety evaluation; [3],25%
same,"Treatment-emergent AE: Hiccup, %",Safety evaluation; [3],12.5%
same,"Treatment-emergent AE: Increased white blood cell count, %",Safety evaluation; [3],0%
same,"Treatment-emergent AE: Nausea, %",Safety evaluation; [3],50%
same,"Treatment-emergent AE: Oropharyngeal discomfort, %",Safety evaluation; [3],12.5%
same,"Treatment-emergent AE: Overall AEs, %",Safety evaluation; [3],87.5%
same,"Treatment-emergent AE: Retching, %",Safety evaluation; [3],0%
same,"Treatment-emergent AE: Vomiting, %",Safety evaluation; [3],50%
same,"Treatment-emergent AE: Abdominal discomforts, %",Safety evaluation; [4],0%
same,"Treatment-emergent AE: Acute kidney injury, %",Safety evaluation; [4],12.5%
same,"Treatment-emergent AE: Anaemia, %",Safety evaluation; [4],12.5%
same,"Treatment-emergent AE: Bloating, %",Safety evaluation; [4],0%
same,"Treatment-emergent AE: Hiccup, %",Safety evaluation; [4],12.5%
same,"Treatment-emergent AE: Increased white blood cell count, %",Safety evaluation; [4],12.5%
same,"Treatment-emergent AE: Nausea, %",Safety evaluation; [4],62.5%
same,"Treatment-emergent AE: Oropharyngeal discomfort, %",Safety evaluation; [4],0%
same,"Treatment-emergent AE: Overall AEs, %",Safety evaluation; [4],87.5%
same,"Treatment-emergent AE: Retching, %",Safety evaluation; [4],12.5%
same,"Treatment-emergent AE: Vomiting, %",Safety evaluation; [4],50%
same,"Treatment-emergent AE: Abdominal discomforts, %",Safety evaluation; [5],10%
same,"Treatment-emergent AE: Acute kidney injury, %",Safety evaluation; [5],0%
same,"Treatment-emergent AE: Anaemia, %",Safety evaluation; [5],0%
same,"Treatment-emergent AE: Bloating, %",Safety evaluation; [5],50%
same,"Treatment-emergent AE: Hiccup, %",Safety evaluation; [5],0%
same,"Treatment-emergent AE: Increased white blood cell count, %",Safety evaluation; [5],0%
same,"Treatment-emergent AE: Nausea, %",Safety evaluation; [5],20%
same,"Treatment-emergent AE: Oropharyngeal discomfort, %",Safety evaluation; [5],0%
same,"Treatment-emergent AE: Overall AEs, %",Safety evaluation; [5],70%
same,"Treatment-emergent AE: Retching, %",Safety evaluation; [5],0%
same,"Treatment-emergent AE: Vomiting, %",Safety evaluation; [5],0%
same,"AE: gastrointestinal disorders, subjects",Safety evaluation; [6],80.8%
same,"AE: laboratory tests, subjects",Safety evaluation; [6],42.3%
same,"AE: metabolism and nutrition disorders, subjects",Safety evaluation; [6],42.3%
same,"Treatment-emergent AE: gastrointestinal disorders, subjects","Safety evaluation; all groups, single 200 μg s.c., including nausea, vomiting and bloating",80.8%
same,Tolerability,"Safety evaluation; single dose of 200 μg, patients with mild-to-moderate renal impairment",well tolerated
